The test system of data set [1] is Pichia kudriavzevii. The data set can be described thus: Antimicrobial activity against Candida krusei ATCC 6258 […] by broth macrodilution method. The format is functional. The settings on record: for MIC: read-out: MIC100.
The test system of data set [2] is Candida parapsilosis. The data set can be described thus: Antimicrobial activity against Candida parapsilosis ATCC 22019 […] by broth macrodilution method. As to conditions: Lodderomyces parapsilosis, read-out: MIC100. In kind it is functional.
The test system of data set [3] is Candida tropicalis. The data set can be described thus: Antimicrobial activity against Candida tropicalis MY1012 after 24 hrs by broth macrodilution method. The format is functional. As to conditions: for MIC: read-out: MIC100. The method, boiled down: (§1)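 Broth MIC: inoculum 10^5 CFU/ml, incubated at 37 °C with 2-fold serial dilutions of compound in growth medium. MIC was the lowest concentration preventing visible growth.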

In data set [4] the test system is Candida albicans. The data set can be described thus: Antimicrobial activity against Candida albicans MY1055 after 24 hrs by broth macrodilution method. In kind it is functional. The settings on record: for MIC: read-out: MIC100. An outline of the steps: as §1
Data set [5] concerns Nakaseomyces glabratus. The data set can be described thus: Antimicrobial activity against Candida glabrata MY1381 […] by broth macrodilution method. In kind it is functional. The settings on record: for MIC: read-out: MIC100.
Data set [6] has as its system Trichophyton mentagrophytes. The data set can be described thus: Antimicrobial activity against Trichophyton mentagrophytes MF7004 after 96 hrs by broth macrodilution method. In kind it is functional. As to conditions: for MIC: read-out: MIC100.
The test system of data set [7] is Aspergillus fumigatus. The data set can be described thus: Antimicrobial activity against Aspergillus fumigatus MF5668 after 48 hrs by broth macrodilution method. The format is functional. As to conditions: for MIC: read-out: MIC100. The method, boiled down:
as §1

Data set [8] relates to Staphylococcus aureus. The data set can be described thus: Antimicrobial activity against Staphylococcus aureus MB2865 […] by broth macrodilution method. The format is functional. The settings on record: read-out: MIC100.
The test system of data set [9] is Candida albicans. The data set can be described thus: Antimicrobial activity against Candida albicans MY1055 after 24 hrs in presence of 50% mouse serum by broth macrodilution method. In kind it is functional. As to conditions: MY1055, 24 h; for MIC: read-out: MIC100.
Data set [10] concerns Aspergillus fumigatus. The data set can be described thus: Antimicrobial activity against Aspergillus fumigatus MF5668 in presence of 50% human serum after 48 hrs by broth macrodilution method. In kind it is functional. As to conditions: for MIC: read-out: MIC100.
Data set [11] relates to Clavispora lusitaniae. The data set can be described thus: Antimicrobial activity against Candida lusitaniae MY1396 after 24 hrs by broth macrodilution method. In kind it is functional. As to conditions: for MIC: read-out: MIC100. The method, boiled down: as §1
Data set [12] relates to Mus musculus. The data set can be described thus: Toxicity in Candida albicans MY1055 infected DBA/2 mouse assessed as mouse mortality at 12.5 mg/kg, ip administered twice daily for 2 days. In kind it is organism-based. Further details: dose 12.5 mg/kg, route intraperitoneal. The settings on record: in vivo, 48 h. An outline of the steps:
(§2)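 DBA/2 mice, five per group, were infected i.v. via lateral tail vein with 2.51 × 10^4 CFU/mouse. Sodium salt in water was given IP twice daily at 50, 25, 12.5, 5 or 2.5 mg/kg. Kidneys were homogenized in saline, serially diluted and plated on SDA (35 °C, 30–48 h). CFU/g were compared with sham-treated mice by paired two-tailed t-test.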

The subject of data set [13] is Candida albicans. The data set can be described thus: Antimicrobial activity against Candida albicans MY1055 at 32 ug/mL after 24 hrs by broth macrodilution method. In kind it is functional, organism-based.
Data set [14] deals with Candida albicans. The data set can be described thus: Antimicrobial activity against Candida albicans MY1055 infected DBA/2 mouse administered twice daily for 2 days. In kind it is functional, organism-based. The method, boiled down: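 DBA/2 mice (5 per group) were infected i.v. via lateral tail vein with 2.51 × 10^4 CFU per mouse. The sodium salt in water was given IP twice daily at 50, 25, 12.5, 5 or 2.5 mg/kg. Mortality and health were followed for 4 days. Kidney homogenates were plated on SDA (35 °C, 30–48 h). CFU/g kidney was compared with sham-treated controls by paired two-tailed t-test.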

In data set [15] the test system is Mus musculus. The data set can be described thus: Toxicity in Candida albicans MY1055 infected DBA/2 mouse assessed as mouse mortality at 25 mg/kg, ip administered twice daily for 2 days. Further details: dose 25 mg/kg, route intraperitoneal. The settings on record: in vivo, 48 h. In kind it is organism-based. An outline of the steps:
as §2

Data set [16] is described as follows: Half life in Candida albicans MY1055 infected iv dosed DBA/2 mouse. In kind it is ADME, organism-based. The settings on record: in vivo.
Data set [17] concerns Mus musculus. The data set can be described thus: Dose normalized AUC in Candida albicans MY1055 infected iv dosed DBA/2 mouse. In kind it is ADME, organism-based. As to conditions: in vivo.
Data set [18] is described as follows: Toxicity against human HCT116 cells. The format is cell-based, HCT-116.
Data set [19] in a line: Toxicity against human GTL16 cells. The format is cell-based, GTL 16.
Data set [20] concerns Candida albicans. The data set can be described thus: Antimicrobial activity against Candida albicans MY1055 infected DBA/2 mouse at <5 mg/kg, ip administered twice daily for 2 days. In kind it is functional, organism-based. An outline of the steps: as §2
The subject of data set [21] is Candida albicans. The data set can be described thus: Antimicrobial activity against Candida albicans MY1055 infected DBA/2 mouse at <5 mg/kg, […] administered twice daily for 2 days. In kind it is functional, organism-based.
Data set [22] relates to Mus musculus. The data set can be described thus: Toxicity in Candida albicans MY1055 infected DBA/2 mouse assessed as mouse mortality at 50 mg/kg, ip administered twice daily for 2 days. In kind it is organism-based. Also noted: dose 50 mg/kg, route intraperitoneal. The settings on record: in vivo, 48 h. An outline of the steps: as §2
Data set [23] can be described thus: Toxicity against human PC3 cells. The format is cell-based, PC-3.
A short description of data set [24]: Toxicity against human HEL cells. The format is cell-based.
The nature of data set [25]: Clearance in Candida albicans MY1055 infected iv dosed DBA/2 mouse. The format is ADME, organism-based. As to conditions: in vivo.
In data set [26] the test system is Mus musculus. The data set can be described thus: Toxicity in Candida albicans MY1055 infected DBA/2 mouse assessed as mouse mortality at <5 mg/kg, ip administered twice daily for 2 days. The settings on record: in vivo, 48 h. The format is organism-based. An outline of the steps:
as §2

Converted amounts (≈) assume the structure as drawn. The source made the active and inactive calls. Where a SMILES comes first, the peptide text is derived from it. [ ]: non-standard residue; d: D form. The star is where a group is joined. X1 = CCCCCCCCCCCCC(C)C(O)CC(=O)*; hSer = N[C@@H](CCO)C(=O)O Where only a bound is given, the exact number is not on record here.

Regarding `CC[C@H](C)C[C@H](C)CCCCCCCCC(=O)N[C@H]1C[C@@H](O)[C@@H](NCCN)NC(=O)[C@@H]2[C@@H](O)CCN2C(=O)[C@H]([C@H](O)CCN)NC(=O)[C@H]([C@H](O)[C@@H](O)c2ccc(O)cc2)NC(=O)[C@@H]2C[C@@H](O)CN2C(=O)[C@H]([C@@H](C)O)NC1=O` [CASPOFUNGIN], the MIC80 (in general, an inhibitory concentration at the 80% level, which refers to growth in some studies and to a panel of isolates in others) was 0.25 µg/mL (≈ 0.229 µM) in data set [1]; less than 0.03 µg/mL in data set [3]; less than 0.03 µg/mL in data set [4]; less than 0.03 µg/mL in [5]; 0.03 µg/mL (≈ 0.0274 µM) in data set [6]; less than 0.03 µg/mL in [7]. The MIC80 is 0.125 µg/mL in data set [9], 0.06 µg/mL in [10] and less than 0.03 µg/mL in data set [11]. Further, the MIC in [1] was determined as 1 µg/mL (≈ 0.915 µM); in data set [2], 0.5 µg/mL (≈ 0.457 µM); in data set [3] it was 0.125 µg/mL (≈ 0.114 µM); in data set [4], 0.125 µg/mL (≈ 0.114 µM); in [5] it was 0.125 µg/mL (≈ 0.114 µM); in data set [6], 32 µg/mL (≈ 29.3 µM). Moreover, the MIC in data set [7] is greater than 32 µg/mL; in data set [8], 32 µg/mL (≈ 29.3 µM); in data set [9], 0.25 µg/mL; in [10] it was greater than 32 µg/mL; in [11], 0.125 µg/mL (≈ 0.114 µM).

With `CCCCCCCCCCCCC(C)C(O)CC(=O)N[C@@H](C)C(=O)N[C@@H](CCO)C(=O)N[C@@H](CCC(=O)O)C(=O)NCC(=O)N[C@@H](CO)C(=O)N[C@@H](CC(N)=O)C(=O)N[C@H](C(=O)N[C@@H](CCO)C(=O)O)[C@@H](C)O` (some centres undefined) (X1-A[hSer]EGSNT[hSer]-OH), the Activity entry in data set [12] was “Non-toxic”. Moreover, the outcome in data set [13] and in data set [14] was inactive.

Take `CCCCCCCCCCCCC(C)C1CC(=O)N[C@@H](C)C(=O)NC(CCO)C(=O)N[C@@H](CCC(=O)O)C(=O)NCC(=O)N[C@@H](CO)C(=O)N[C@H](CC(N)=O)C(=O)N[C@H]([C@H](C)O)C(=O)NC(CCO)C(=O)O1` (some centres undefined) [PHOMAFUNGIN]: the Activity entry in [15] was “Toxic”; in data set [12] it was “Toxic”; in [22], “Toxic”; in data set [26], “Non-toxic”. Also, the MIC in [1] is 4 µg/mL (≈ 3.88 µM); in data set [2], 4 µg/mL (≈ 3.88 µM); in [3], greater than 32 µg/mL; in [4], 4 µg/mL (≈ 3.88 µM); in data set [5] it was 8 µg/mL (≈ 7.77 µM); in data set [6] it was 2 µg/mL (≈ 1.94 µM). For the same molecule, the MIC was 4 µg/mL (≈ 3.88 µM) in data set [7]; greater than 32 µg/mL in data set [8]; greater than 32 µg/mL in data set [9]; greater than 32 µg/mL in [10]; 4 µg/mL (≈ 3.88 µM) in data set [11]. In addition, the half-life – broadly, the time needed for the level to fall by half in the phase considered – in [16] is 1.8 h. Moreover, the AUC in data set [17] came out at 2.64 µM. For the same molecule, the half-maximal inhibitory concentration (IC50) – broadly, the concentration that inhibits the measured activity by half – came to 20 µM in data set [18], 26 µM in [19], 19 µM in data set [23] and 15.5 µM in data set [24]. The MIC80 was determined as 4 µg/mL (≈ 3.88 µM) in [5] and 1 µg/mL (≈ 0.971 µM) in data set [6]. Moreover, the result in [20] and in [21] was inactive. Moreover, in data set [25], the clearance (in general, the rate of elimination divided by the concentration) came out at 6.15 mL/min/kg.

The values above are taken from ChEMBL document CHEMBL1143304, “Isolation, structure and biological activity of phomafungin, a cyclic lipodepsipeptide from a widespread tropical Phoma sp” (Bioorg Med Chem, 2009).
